Compound activity as filed in PubChem BioAssay.
A selection: hits, their analogues and other compounds. The true share with any hit is near 3.5%.
MrgX1 antagonist: antagonists of human MrgX1 receptor, primary screen, HEK293 cells, Fluo-4 calcium flux; Mas-related G-protein coupled receptor member X1 (Homo sapiens), Q96LB2; BAM8-22 antagonism; stronger effect = lower value; B-score at 10 µM; 310,000 tested, 1.3% active; AID 588676, 2011;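 active = calcium-response B-score plate-corrected more than 3 library SD below zero, starting fluorescence within 5 deviations, no agonist response on first addition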;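 also: peak minus trough fluorescence over baseline after final BAM8-22 challenge near maximal dose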
Target sequence (Q96LB2 whole entry, looked up): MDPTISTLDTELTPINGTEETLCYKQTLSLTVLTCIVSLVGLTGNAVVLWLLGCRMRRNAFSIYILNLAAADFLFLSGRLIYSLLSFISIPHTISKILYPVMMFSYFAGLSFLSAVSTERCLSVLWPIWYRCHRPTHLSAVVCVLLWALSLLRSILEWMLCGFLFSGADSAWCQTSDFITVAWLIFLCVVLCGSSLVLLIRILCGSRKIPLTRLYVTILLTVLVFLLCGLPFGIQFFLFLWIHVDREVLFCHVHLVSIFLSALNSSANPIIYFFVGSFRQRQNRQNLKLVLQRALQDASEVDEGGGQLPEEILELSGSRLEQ
MrgX1 ag: agonists of human MrgX1 receptor, primary screen, HEK293 cells, Fluo-4 calcium flux. Mas-related G-protein coupled receptor member X1 (Homo sapiens), Q96LB2. Fluo-4 calcium fluorescence, agonist mode; stronger effect = higher value. B-score at 10 µM. 310,000 tested, 0.44% active;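 active = calcium response B-score plate-corrected fluorescence ratio at least 3 library SD, with starting fluorescence B-score inside 5 SD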
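Assay system: stable human MrgX1 HEK293 cell line. Quantity: 15,000 cells per well. Schedule: cells plated overnight, dye loaded 0.5 h 37 °C, 0.5 h room temperature. Detection: Fluo-4 NW calcium-flux fluorescence, kinetic read. Read-out basis: peak-minus-minimum fluorescence over baseline, converted to B scores. Control set: positive and negative control wells on each plate.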
RGS4 inh: RGS4 inhibitors, primary screen, cell-based, HEK293 M3R inducible RGS4, calcium flux; 310,000 tested, 0.45% active; B-score at 10 µM; Regulator of G-protein signaling 4 (Homo sapiens), P49798; AID 463165, 2010; Fluo-4 calcium flux; stronger effect = higher value; triggered by carbachol at its EC20;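 active = B-score, a plate-corrected calcium signal, over three deviations above library mean, with baseline fluorescence within five deviations of library mean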;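 also: RGS4 expression induced by doxycycline in cells with stable M3 receptor; B-score is computed from the integrated fluorescence ratio over baseline after carbachol; higher B-score means a larger calcium signal and so more RGS4 inhibition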
Target sequence (P49798 whole entry, looked up): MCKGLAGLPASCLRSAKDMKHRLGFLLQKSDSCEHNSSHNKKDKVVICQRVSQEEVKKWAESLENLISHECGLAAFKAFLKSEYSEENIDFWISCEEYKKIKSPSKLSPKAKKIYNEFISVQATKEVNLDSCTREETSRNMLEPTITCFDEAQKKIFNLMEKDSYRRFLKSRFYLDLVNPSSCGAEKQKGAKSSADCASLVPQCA
RGS4 pot: RGS4 potentiators or activators, primary screen, cell-based, HEK293 M3R inducible RGS4, calcium flux; carbachol calcium flux Fluo4; stronger effect = lower value; B-score at 10 µM; 310,000 tested, 0.92% active;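 active = B-score of the integrated calcium signal more than 4 SD below the library mean, with starting fluorescence not abnormally high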;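 also: negative B-score means reduced calcium response which marks RGS4 activation or potentiation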
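test system = M3R-expressing HEK293 line, RGS4 induced by doxycycline | probe or stimulus = carbachol at ECmax as muscarinic agonist stimulus | timing = dye loading 30 min 37 °C, buffer rest 30 min RT | signal = calcium dye Fluo4 fluorescence | evaluation = B score from integrated fluorescence ratio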
MrgX1 allo act: positive allosteric modulators of MrgX1, primary screen, HEK293 cells, Fluo-4 calcium flux | B-score at 10 µM | 310,000 tested, 0.63% active | AID 588675, 2011 | FDSS; stronger effect = higher value | Mas-related G-protein coupled receptor member X1 (Homo sapiens), Q96LB2;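 active = plate-corrected calcium response at least 3 library SD above typical, normal starting fluorescence, not activating the receptor alone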;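 also: compound read alongside a low EC10 to EC30 dose of BAM8-22 agonist; peak minus trough fluorescence over baseline measured at the second addition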
Large screens that a line does not name were inactive.

O=C(Nc1cccnc1)c1cc(-c2cccc(Br)c2)nc2ccccc12	RGS4 pot -7.1
CCCCCC[N+](C)(C)CC/C=C1/c2ccccc2Sc2ccc(Cl)cc21	RGS4 pot -9.5
Cc1ccc(-c2cc(C(=O)Nc3ccccc3C)c3ccccc3n2)o1	MrgX1 antagonist -4.8
CCn1cc(C(=O)NCCCN2CCCC(C)C2)c(=O)c2cc(S(=O)(=O)N3CCc4ccccc4C3)ccc21 (centres undefined)	RGS4 pot -7.2
COc1ccccc1CNC(=O)CC12CC3CC(CC(Br)(C3)C1)C2	none
CCOc1ccc(/C=C2\SC(=S)NC2=O)cc1OC	none
N=C(N=C(N)N)N1CCc2ccccc21	none
C/C(=N\OC(=O)c1ccc(F)cc1)c1ccc(F)c(F)c1	none
C[C@H](NC(=O)Cc1ccccc1)C(=O)N1CCC2(CC1)NCCc1[nH]cnc12	none
CCn1ncc(/C=C/C(=O)NCc2cn(C)nc2C)c1C	MrgX1 antagonist -4.75
CC(=O)Nc1ccc(C(=O)Cn2c3[n+](c4c(F)c(F)ccc42)CCCCC3)cc1	none
Cn1c(=O)nc2n(Cc3ccccc3)c3cccc(Cl)c3cc-2c1=O	RGS4 pot -9.4
C=CC[n+]1c(-c2ccc(Cl)cc2Cl)csc1Nc1ccc(NC(C)=O)cc1	RGS4 pot -7
CC(=O)c1c(C)[nH]c(C(=O)COC(=O)c2cc(S(=O)(=O)N(C)c3ccccc3)ccc2Cl)c1C	none
CN(C)CCCNC(=O)N1c2ccccc2C=Cc2ccccc21	RGS4 pot -7.2
CCc1ccc(OCC(=O)NNC(=O)c2nn(CC)c(=O)c3ccccc23)cc1	MrgX1 allo act 9.6
CSCCC(NC(=O)c1cccc(C)c1)C(=O)OCC(=O)Nc1c(C)nn(-c2ccccc2)c1C (centres undefined)	none
Cc1ccc(S(=O)(=O)N2CCC(=O)N(C(COCc3cccc(C(F)(F)F)c3)Cc3ccccc3)CC2)cc1 (centres undefined)	MrgX1 antagonist -4.5
CC(=O)c1ccc(-n2c(CCC(=O)O)ccc2-c2cccs2)cc1	none
CCCOc1ccc(C(=O)N/N=C/c2ccc(-c3ccc(S(=O)(=O)Nc4ncccn4)cc3)o2)cc1	MrgX1 ag 29
CCOC(=O)C1(CCOc2ccccc2)CCN(Cc2ccc(OC)c(COC)c2)CC1	MrgX1 antagonist -4.7
CCOc1ccc(/C=C2\SC(=S)N(NS(=O)(=O)c3ccccc3)C2=O)cc1OC	none
Cc1cc(C)c2nc(-c3ccncc3)cc(C(=O)N3CCN(Cc4ccccc4Cl)CC3)c2c1	RGS4 pot -7.4
Cc1cc(N/N=C/c2c(O)ccc3ccccc23)nc(-c2ccccc2O)n1	RGS4 pot -8
CCOC(=O)Cc1csc(NC(=O)c2ccc(Br)s2)n1	MrgX1 ag 31
CC[n+]1c(/C=C/N(C)c2ccccc2)oc2ccc(F)cc21	MrgX1 antagonist -4.7
COc1ccccc1NC(=O)c1csc2c1CCCC2	none
CC1Cc2ccccc2N1C(=O)Cn1cc([N+](=O)[O-])cn1 (centres undefined)	none
CCc1csc(CCNC(=O)C2CCC(=O)N(Cc3cccc(C(F)(F)F)c3)C2)n1 (centres undefined)	none
O=C(CN1CCCCCC1)N1c2ccccc2C=Cc2ccccc21	RGS4 pot -7.6
Nc1ncnc2c1ncn2[C@@H]1O[C@H](COP(=O)(O)OP(=O)(O)OP(=O)(O)O)[C@@H](O)[C@H]1O	MrgX1 ag 45 (no result: RGS4 inh, RGS4 pot)
CC1CCN(CC(=O)Nc2ccc(S(=O)(=O)N3CCCCC3)cc2)CC1	none
CC1=CC(=Nc2c(C)n(C)n(-c3ccccc3)c2=O)C=CC1=O	RGS4 inh 11
CCCNC(=O)COC(=O)c1cc2c(=O)n3ccccc3nc2s1	none
CC1=NNC(=O)/C1=C\c1cn(-c2ccccc2)nc1-c1ccc(Cl)cc1	none
COc1ccc(C2=NS(=O)(=O)N(C)C(C(=O)NC3CCCCC3)=C2)cc1OC	none
O=C(Nc1nnc(-c2ccccc2)o1)C1CCCN1S(=O)(=O)c1cccs1 (centres undefined)	none
O=P(CCCCCCCCCP(=O)(c1ccccc1)c1ccccc1)(c1ccccc1)c1ccccc1	RGS4 pot -7
CCN(c1ccccc1)S(=O)(=O)c1ccc(Cl)c(C(=O)OCC(=O)c2[nH]c(C)c(C(C)=O)c2C)c1	RGS4 pot -7.16
Cc1ccccc1N/C(=C(/C(Cl)=C(Cl)Cl)[N+](=O)[O-])n1nnc2ccccc21	MrgX1 antagonist -5
CC(C)CCOc1ccc(C(=O)NCC(c2ccco2)N(C)C)cc1 (centres undefined)	RGS4 pot -7.5
Cc1cc(C)nc(NS(=O)(=O)c2ccc(N=Cc3c(C)[nH]n(-c4ccccc4)c3=O)cc2)n1	none
O=C1C2C3C=CC(C4CC34)C2C(=O)N1/N=C/c1ccc(-c2ccc(Cl)cc2[N+](=O)[O-])o1 (centres undefined)	RGS4 pot -8.5
COc1ccc(C(=O)c2ccc(OC)c(OC)c2)cc1	MrgX1 antagonist -5
COCCN(Cc1ccccc1)C(=O)c1cc(-c2ccc(OC)c(OC)c2)nc2ccccc12	RGS4 pot -8.7
Cc1ccccc1NC(NC(=O)c1cccs1)C(Cl)(Cl)Cl (centres undefined)	none
COc1ccc(/C=N/NC(=O)COc2ccc3ccccc3c2)c(C(=O)O)c1OC	MrgX1 antagonist -5.44
Cc1sc(NC(=O)C2CCCCC2C(=O)O)c(C(N)=O)c1-c1ccc(C(C)C)cc1 (centres undefined)	MrgX1 ag 54
CNc1cc(C)c(C#N)c2nc3ccccc3n12	none
Cc1oncc1C(=O)N1CCCC(CO)(Cc2ccc(F)cc2F)C1 (centres undefined)	none
CC(C)O/C(=N\S(=O)(=O)c1ccc(Cl)cc1)c1ccccc1	RGS4 pot -7.1
O=C(O)CCSc1ccccn1	none
CC1CCN(CCOc2ccc(C(=O)c3ccccc3)cc2)CC1	none
